# Compound activity: PubChem BioAssay, several laboratories
# GSH bead fluor = compound fluorescence on glutathione beads, profiling panel, artefact control, biophysical, 488/530 nm, flow cytometry; 190,000 tested, 0.25% active; fluorescence (KMESF) at 10 µM; AID 1776, 2009; GSH beads flow cytometry, compound fluorescence 488/530 nm; stronger effect = higher value; in the data active = fluorescence above about 89;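 note: glutathione beads carrying GST-tagged Bcl family fusion proteins plus one bare bead set; values are compound well signal with DMSO vehicle wells as background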
# PMI activator = activators of human PMI, primary screen, biochemical, fluorescence intensity, near-Km mannose 6-phosphate | Mannose-6-phosphate isomerase (Homo sapiens), P34949 | purified human PMI, coupled resazurin fluorescence, 20 min; stronger effect = higher value; 1 = vehicle control, 0 substrate-free wells | activation factor at 20 µM | 190,000 tested, 0.005% active | AID 1214, 2008;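 active = activation factor of 2 or more at 20 µM, relative to plate controls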
# Target sequence (P34949 whole entry, looked up): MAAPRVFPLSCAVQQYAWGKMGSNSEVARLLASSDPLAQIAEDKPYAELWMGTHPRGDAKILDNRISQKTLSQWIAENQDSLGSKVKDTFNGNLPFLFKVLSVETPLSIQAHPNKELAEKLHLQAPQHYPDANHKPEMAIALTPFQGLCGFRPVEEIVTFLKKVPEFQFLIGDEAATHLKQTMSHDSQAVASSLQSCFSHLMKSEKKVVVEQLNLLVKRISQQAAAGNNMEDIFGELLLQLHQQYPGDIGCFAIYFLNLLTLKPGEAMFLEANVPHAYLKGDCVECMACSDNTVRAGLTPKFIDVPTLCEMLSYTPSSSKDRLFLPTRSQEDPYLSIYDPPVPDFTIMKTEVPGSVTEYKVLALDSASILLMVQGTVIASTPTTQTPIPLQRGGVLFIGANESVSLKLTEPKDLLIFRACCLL
# PMI act satM6P = human PMI activators, high substrate, primary screen, biochemical, fluorescence intensity, near-saturating mannose 6-phosphate. 190,000 tested, 0.34% active. coupled PMI enzyme assay, resazurin fluorescence, 20 min; stronger effect = higher value; 1 = untreated enzyme, 0 = substrate-free blank. activation factor at 20 µM;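 active = activation factor of 2 or more at 20 µM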
#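 Material: human phosphomannose isomerase with PGI, G6PDH, diaphorase coupling enzymes. Quantity: 15 ng/mL PMI. Medium: HEPES pH 7.4 buffer with MgCl2 and Tween-20. Reagent: Near-saturating mannose-6-phosphate, 1.0 mM. Compound: 20 µM single dose. Times: enzyme reaction with compound 20 min at room temperature. Detection: resorufin fluorescence at Ex 544/Em 590 nm.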
# Avidin bead fluor = green autofluorescence of compounds with avidin beads – biophysical, 488/530 nm, flow cytometry, artefact control, profiling panel; compound fluorescence 488/530 nm; stronger effect = higher value; 220,000 tested, 0.38% active; fluorescence (KMESF) at 10 µM; in the data active = fluorescence above about 47
# NCF1 inh = p47phox/p22phox peptide binding inhibitors, primary screen, biochemical, uHTS, NADPH oxidase regulatory subunit. Neutrophil cytosol factor 1 (Homo sapiens), P14598. fluorescence polarization, 2 h. inhibition, % at 24.7 µM. 220,000 tested, 0.53% active;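 active = inhibition above about 30%, limit read from the data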;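 note: 0% = p47phox with labelled peptide and 100% = labelled peptide alone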
# Diaph act CS = compounds boosting diaphorase resazurin reduction – biochemical, uHTS, resorufin fluorescence, counter-screen for diaphorase-coupled primary assays, primary screen. 190,000 tested, 0.005% active. activation factor at 20 µM. AID 1229, 2008. Diaphorase/resazurin coupled assay, 16 min; stronger effect = higher value; 1 = vehicle wells, 0 = NADH-free wells;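 active = diaphorase activity raised at least twofold by the compound at 20 µM; inactive = activation factor below 2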
#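 test system = bacterial diaphorase enzyme (C. kluyveri) | quantity = enzyme 0.07 U/mL final | reagent = NADH substrate 0.114 mM plus resazurin dye 0.1 mM, final | incubation = 16 min enzyme reaction, ambient temperature | buffer or medium = HEPES pH 7.4 buffer with MgCl2 and Tween 20 | signal = fluorescence of resorufin, 544 nm excitation, 590 nm emission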
# Starred values were filed as active, the others as inactive; . = not tested or not shown. Shown are actives, neighbours in structure and some others; about 1.4% of the full set was active somewhere.
SMILES,GSH bead fluor,PMI activator,PMI act satM6P,Avidin bead fluor,NCF1 inh,Diaph act CS
CCOC(=O)Cn1cncc1-c1ccc([N+](=O)[O-])cc1,13,1,1,2,0,0.9
COc1cc2c(cc1OC)CN(Cc1cc(=O)oc3cc(C)c(C)cc13)CC2,11,1.5,2.2*,11,19,0.8
O=C(Nc1cccc([N+](=O)[O-])c1)c1cccc(C(=O)Nc2cccc([N+](=O)[O-])c2)c1,.,.,.,6,41*,.
O=C(Nc1nnc(COc2ccc(F)cc2)s1)c1ccco1,.,.,.,8,-25,.
CCOCCCNCc1ccc(OCc2ccccc2Cl)cc1,12,1,0.9,8,-16,0.9
Cc1cc(C(F)F)n2ncc(C(=O)O)c2n1,17,1.1,1.1,15,2,0.9
O=C(NCc1cccnc1)C(=O)NCC1OCCN1S(=O)(=O)c1cc(F)ccc1F (centres undefined),.,.,.,75*,-8,.
CC1(C)CC2CC(C)(CN2C(=O)c2ccccc2)C1 (centres undefined),10,1,1.1,9,-2,1
Cc1cc(NC(=O)CSc2nnc(C3COc4ccccc4O3)n2N)no1 (centres undefined),.,.,.,6,44*,.
CCOC(=O)C(=CNc1ccc(Oc2cccnc2)nc1)C(=O)OCC,.,.,.,8,38*,.
Cc1nc(SCc2ccc(C(=O)O)cc2)nc2c1CCCC2,14,1,1,9,-5,0.9
Cc1ccc(S(=O)(=O)NNC(=O)C(=O)NNS(=O)(=O)c2ccc(C)cc2)cc1,17,1,0.9,8,-4,0.9
COc1cc(C(=O)OCC(=O)NC2CCS(=O)(=O)C2)ccc1OCc1c(C)noc1C (centres undefined),15,0.9,1.1,73*,-4,1
COc1ccc(CCNC(=O)C/C(C)=N/NC(=O)c2ccc(N)cc2)cc1OC,59,0.9,0.9,5,81*,0.9
COc1ccc(CC(=O)NCc2ccccn2)cc1OC,20,0.9,1,17,-5,0.9
COCCCNC(=O)/C=C1\Sc2ccccc2N(Cc2ccccc2F)C1=O,17,0.9,0.9,7,3,0.8
CC(=O)c1cc(C#N)c(SCC(=O)OC(C)(C)C)nc1C,26,1,0.9,138*,-11,0.9
COc1ccccc1CN(C(=O)CCl)C(C(=O)NC1CCCCC1)c1ccncc1 (centres undefined),2,1,0.9,13,43*,0.9
CNC(=O)c1ccccc1S(=O)c1ccccc1COC(C)=O (centres undefined),.,.,.,7,3,.
COc1ccc(C(=O)COC(=O)CNC(=O)c2cccc(OC(F)F)c2)cc1,16,1.1,1.1,13,3,1.1
S=C(NCc1cccnc1)Nc1cc(Cl)cc(Cl)c1,.,.,.,3,-14,.
Cc1ccc(C(C)C)c(OCc2nc(-c3nonc3N)no2)c1,22,0.9,0.9,5,166*,0.7
COc1cc(/C=C(/NC(=O)c2ccccc2)C(=O)N2CCN(C)CC2)c([N+](=O)[O-])cc1OC,11,1.1,0.9,12,36*,0.9
CCOc1ccc(NC(=S)N2CCN(CCN3C(=O)c4cccc5cccc(c45)C3=O)CC2)cc1,13,1,1,51*,28,1
CCc1c(C(=O)NNC(=S)NCCc2ccccc2)csc1C,148*,1.2,1.2,3,-12,1.1
COc1ccc(C)c2sc(=NC(=O)c3ccccc3)n(C)c12,20,0.9,0.9,7,45*,0.9
CCCCC1C2=C(CCCC2=O)OC2=C1C(=O)CCC2,11,1,1,7,-3,1
